Measured values from ChEMBL document CHEMBL1136765, “1,3-dioxolane-based ligands as a novel class of alpha1-adrenoceptor antagonists” (J Med Chem, 2003).

Legend:
[1] = biological target: Alpha adrenergic receptor 1A and 1D (Rattus norvegicus) (UniProt P23944+P43140); assay: Selectivity given as ratio of pKb value against Alpha-1D receptor to pKb value against alpha1A receptor in rat; assay type: functional
[2] = biological target: T1, Alpha-1B adrenergic receptor (Rattus norvegicus, UniProt P15823); assay: Antagonistic activity against (-)-phenylephrine-induced contraction of rat spleen (Alpha-1B adrenergic receptor ); assay type: functional, tissue-based; conditions: read-out: pA2 (converted)
T1 sequence (P15823 whole entry): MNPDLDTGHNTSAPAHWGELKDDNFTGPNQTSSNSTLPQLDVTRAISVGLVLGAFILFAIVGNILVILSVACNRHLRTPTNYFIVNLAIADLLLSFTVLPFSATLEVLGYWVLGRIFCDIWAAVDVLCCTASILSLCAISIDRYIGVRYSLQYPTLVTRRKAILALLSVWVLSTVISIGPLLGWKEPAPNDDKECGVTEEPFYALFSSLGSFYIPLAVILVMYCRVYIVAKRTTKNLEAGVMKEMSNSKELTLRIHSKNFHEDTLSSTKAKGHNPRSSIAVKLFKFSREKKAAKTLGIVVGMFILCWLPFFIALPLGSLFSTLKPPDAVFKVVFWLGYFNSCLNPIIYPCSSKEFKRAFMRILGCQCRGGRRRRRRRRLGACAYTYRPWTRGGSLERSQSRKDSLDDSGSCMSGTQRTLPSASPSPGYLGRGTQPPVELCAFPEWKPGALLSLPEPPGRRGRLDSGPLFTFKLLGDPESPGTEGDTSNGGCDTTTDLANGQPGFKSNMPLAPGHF
Method in brief: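 Rat spleen strips in buffer containing 4 µM propranolol to block β-adrenoceptors, 1 g resting tension, 2 h equilibration. Isometric cumulative phenylephrine curves at 30 min intervals; first discarded, second control.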

[3] = biological target: T2, Alpha-1D adrenergic receptor (Rattus norvegicus, UniProt P23944); assay: Antagonistic activity against (-)-noradrenaline-induced contraction of rat thoracic aorta (Alpha-1D adrenergic receptor); assay type: functional, tissue-based; conditions: read-out: pA2 (converted)
T2 sequence (P23944 whole entry): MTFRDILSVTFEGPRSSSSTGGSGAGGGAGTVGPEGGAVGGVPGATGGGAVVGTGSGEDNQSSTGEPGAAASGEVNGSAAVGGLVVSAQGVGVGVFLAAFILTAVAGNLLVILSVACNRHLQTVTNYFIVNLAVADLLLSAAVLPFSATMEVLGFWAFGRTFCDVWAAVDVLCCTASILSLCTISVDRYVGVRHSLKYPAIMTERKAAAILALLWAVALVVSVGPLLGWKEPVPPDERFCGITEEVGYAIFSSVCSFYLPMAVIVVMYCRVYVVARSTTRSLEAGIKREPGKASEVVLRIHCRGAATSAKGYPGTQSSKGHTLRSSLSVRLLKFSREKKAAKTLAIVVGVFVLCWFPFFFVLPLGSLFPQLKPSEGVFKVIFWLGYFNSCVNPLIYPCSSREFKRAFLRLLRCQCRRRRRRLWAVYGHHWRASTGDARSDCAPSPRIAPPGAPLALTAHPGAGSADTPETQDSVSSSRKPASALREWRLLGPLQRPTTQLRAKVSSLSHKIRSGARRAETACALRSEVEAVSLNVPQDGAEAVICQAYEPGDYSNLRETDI
Method in brief: (§1)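 Endothelium-denuded rat thoracic aorta strips (denudation confirmed by no 100 µM acetylcholine relaxation after 1 µM noradrenaline) in Tyrode, 1 g tension, ≥2 h equilibration. Cumulative (-)-noradrenaline curves at 1 h intervals; third as control, antagonist 30 min before fourth.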

[4] = biological target: T3, Alpha-1D adrenergic receptor (Homo sapiens, UniProt P25100); assay: Affinity constant towards human recombinant Alpha-1D adrenergic receptor using [3H]prazosin (from CHO cells) as radioligand by radioligand binding assay; assay type: cell-based
T3 sequence (P25100 whole entry): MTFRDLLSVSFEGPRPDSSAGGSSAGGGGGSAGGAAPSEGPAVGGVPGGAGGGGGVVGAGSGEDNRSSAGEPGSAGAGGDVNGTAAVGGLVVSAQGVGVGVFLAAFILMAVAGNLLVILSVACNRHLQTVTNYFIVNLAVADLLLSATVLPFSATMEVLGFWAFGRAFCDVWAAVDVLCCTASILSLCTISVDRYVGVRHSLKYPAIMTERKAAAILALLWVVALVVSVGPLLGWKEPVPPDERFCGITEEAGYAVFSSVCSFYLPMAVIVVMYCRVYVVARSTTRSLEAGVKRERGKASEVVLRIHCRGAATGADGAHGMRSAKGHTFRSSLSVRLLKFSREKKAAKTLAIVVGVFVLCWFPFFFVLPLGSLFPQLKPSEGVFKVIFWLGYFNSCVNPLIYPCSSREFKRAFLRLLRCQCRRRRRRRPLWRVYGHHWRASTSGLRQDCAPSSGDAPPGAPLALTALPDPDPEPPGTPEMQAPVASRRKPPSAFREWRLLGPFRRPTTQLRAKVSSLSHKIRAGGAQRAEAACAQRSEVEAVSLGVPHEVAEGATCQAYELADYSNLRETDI
Method in brief: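 Membranes of CHO cells stably expressing each cloned human α1 subtype (30 µg protein) incubated with 0.1-0.4 nM [3H]prazosin in 50 mM Tris-HCl pH 7.4, 30 min at 25 °C, with competitor. Nonspecific binding with 10 µM phentolamine. Stopped by ice-cold buffer and filtration on PEI-pretreated filters. IC50 by curve fitting, Ki via Cheng-Prusoff. Mean of two to three experiments in triplicate.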

[5] = biological target: T4, Alpha-1A adrenergic receptor (Rattus norvegicus, UniProt P43140); assay: Antagonistic activity against (-)-noradrenaline-induced contraction of rat prostatic vas deferens (alpha1A receptor); assay type: functional, tissue-based; conditions: read-out: pA2 (converted)
T4 sequence (P43140 whole entry): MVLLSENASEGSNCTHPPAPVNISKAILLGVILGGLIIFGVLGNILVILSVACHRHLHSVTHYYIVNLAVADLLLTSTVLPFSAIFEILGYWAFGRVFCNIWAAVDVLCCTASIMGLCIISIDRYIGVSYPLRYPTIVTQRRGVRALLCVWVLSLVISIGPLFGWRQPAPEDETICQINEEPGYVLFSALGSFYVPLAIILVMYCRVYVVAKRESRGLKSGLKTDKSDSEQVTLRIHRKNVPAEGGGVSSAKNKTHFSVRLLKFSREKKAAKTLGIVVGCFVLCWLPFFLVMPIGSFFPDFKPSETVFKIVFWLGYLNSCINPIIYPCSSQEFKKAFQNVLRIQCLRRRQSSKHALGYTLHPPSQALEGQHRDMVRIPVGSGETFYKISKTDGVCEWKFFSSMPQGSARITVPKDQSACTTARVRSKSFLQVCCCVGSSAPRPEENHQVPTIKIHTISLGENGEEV
Method in brief: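 Rat prostatic vas deferens portion equilibrated 60 min, washed every 15 min, primed twice with 10 µM noradrenaline, re-equilibrated 60 min; control noradrenaline concentration-response curve, then antagonist 30 min before repeat curve.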

[6] = biological target: T5, Alpha-1D adrenergic receptor (Rattus norvegicus) (UniProt P23944); assay: Inhibition of (-)-noradrenaline-induced contraction of rat thoracic aorta (Alpha-1D adrenergic receptor); assay type: functional, tissue-based; method in brief: as §1
T5 sequence (whole entry): T2 sequence (P23944 whole entry)

SMILES	Selectivity [1]	Kb [2] [nM]	Kb [3] [nM]	Ki [4] [nM]	Kb [5] [nM]	pKb [6]
COc1ccccc1OCCNCC1COC(c2ccccc2)(c2ccccc2)O1.O=C(O)C(=O)O (centres undefined)	13	43.7	2.24	9.33	29.5	–
C[N+](C)(CCOc1ccccc1)CC1COC(c2ccccc2)(c2ccccc2)O1.O=C([O-])C(=O)O (centres undefined)	> 15	–	–	> 1000	–	6.19
O=C(O)C(=O)O.c1ccc(OCCNCC2COC(c3ccccc3)(c3ccccc3)O2)cc1 (centres undefined)	162	–	4.27	11.5	–	–
CN(CCOc1ccccc1)CC1COC(c2ccccc2)(c2ccccc2)O1.O=C(O)C(=O)O (centres undefined)	10	–	–	> 1000	–	6.06
